Laboratory results taken from ChEMBL document CHEMBL3124924, “Bifunctional ethyl 2-amino-4-methylthiazole-5-carboxylate derivatives: synthesis and in vitro biological evaluation as antimicrobial and anticancer agents” (2014).
Values after ≈ are worked out from the molar mass of the structure shown.

Key:
Format in all cases: functional
Escherichia coli [1] = assay: Antibacterial activity against Escherichia coli ATCC 25922 assessed as growth inhibition at 1 mg/mL after 24 hrs by agar-cup diffusion method; details: ATCC 25922, 24 h, read-out: DIZ
Procedure, shortened: (§1)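 Agar-cup diffusion: 1 mL of 6 h broth culture seeded per 100 mL molten sterile agar at 45 °C and poured into plates. 8 mm cups cut, each filled with 0.1 mL of 1 mg/mL test solution. Incubated 37 °C for 24 h, 48 h for C. albicans. DMSO control per organism. Inhibition zone diameter in mm, mean of three measurements.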

Bacillus spizizenii [2] = assay: Antibacterial activity against Bacillus subtilis ATCC 6633 assessed as growth inhibition at 1 mg/mL after 24 hrs by agar-cup diffusion method; details: ATCC 6633, 24 h, read-out: DIZ; procedure, shortened: as §1
U-251 = assay: Cytotoxicity against human U251 cells assessed as growth inhibition at 10 uM after 48 hrs by SRB assay; details: U-251, 48 h, read-out: GI
Procedure, shortened: (§2)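 NCI-60 one-dose primary screen run by the NCI Drug Evaluation Branch across the full 60-line panel. Single high-dose treatment with 48 h continuous drug exposure. Cell growth estimated by sulforhodamine B protein staining. Results given as percent growth of treated cells and expressed as percentage growth inhibition.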

SNB-75 = assay: Cytotoxicity against human SNB75 cells assessed as growth inhibition at 10 uM after 48 hrs by SRB assay; details: SNB-75, 48 h, read-out: GI; procedure, shortened: as §2
SF-268 = assay: Cytotoxicity against human SF268 cells assessed as growth inhibition at 10 uM after 48 hrs by SRB assay; details: SF-268, 48 h, read-out: GI; procedure, shortened: as §2
PC-3 = assay: Cytotoxicity against human PC3 cells assessed as growth inhibition at 10 uM after 48 hrs by SRB assay; details: PC-3, 48 h, read-out: GI; procedure, shortened: as §2
UACC-62 = assay: Cytotoxicity against human UACC62 cells assessed as growth inhibition at 10 uM after 48 hrs by SRB assay; details: UACC-62, 48 h, read-out: GI; procedure, shortened: as §2
SK-MEL-5 = assay: Cytotoxicity against human SK-MEL-5 cells assessed as growth inhibition at 10 uM after 48 hrs by SRB assay; details: SK-MEL-5, 48 h, read-out: GI; procedure, shortened: as §2
SK-MEL-2 = assay: Cytotoxicity against human SK-MEL-2 cells assessed as growth inhibition at 10 uM after 48 hrs by SRB assay; details: SK-MEL-2, 48 h, read-out: GI; procedure, shortened: as §2
[3] = Cytotoxicity against human UO31 cells assessed as growth inhibition at 10 uM after 48 hrs by SRB assay; details: UO-31, 48 h, read-out: GI; procedure, shortened: as §2
A498 = assay: Cytotoxicity against human A498 cells assessed as growth inhibition at 10 uM after 48 hrs by SRB assay; details: A498, 48 h, read-out: GI; procedure, shortened: as §2
RPMI-8226 = assay: Cytotoxicity against human RPMI8226 cells assessed as growth inhibition at 10 uM after 48 hrs by SRB assay; details: RPMI-8226, 48 h, read-out: GI; procedure, shortened: as §2
CCRF-CEM = assay: Cytotoxicity against human CCRF-CEM cells assessed as growth inhibition at 10 uM after 48 hrs by SRB assay; details: read-out: GI; procedure, shortened: as §2
T47D = assay: Cytotoxicity against human T47D cells assessed as growth inhibition at 10 uM after 48 hrs by SRB assay; details: read-out: GI; procedure, shortened: as §2
MDA-MB-468 = assay: Cytotoxicity against human MDA-MB-468 cells assessed as growth inhibition at 10 uM after 48 hrs by SRB assay; details: MDA-MB-468, 48 h, read-out: GI; procedure, shortened: as §2
[4] = Cytotoxicity against human NCI-ADR-RES cells assessed as growth inhibition at 10 uM after 48 hrs by SRB assay; details: read-out: GI; procedure, shortened: as §2
MCF7 = assay: Cytotoxicity against human MCF7 cells assessed as growth inhibition at 10 uM after 48 hrs by SRB assay; details: MCF7, 48 h, read-out: GI; procedure, shortened: as §2
[5] = Cytotoxicity against human Hs578T cells assessed as growth inhibition at 10 uM after 48 hrs by SRB assay; details: Hs-578T, read-out: GI; procedure, shortened: as §2
SW-620 = assay: Cytotoxicity against human SW620 cells assessed as growth inhibition at 10 uM after 48 hrs by SRB assay; details: SW-620, 48 h, read-out: GI; procedure, shortened: as §2
HT-29 = assay: Cytotoxicity against human HT-29 cells assessed as growth inhibition at 10 uM after 48 hrs by SRB assay; details: HT-29, 48 h, read-out: GI; procedure, shortened: as §2
HCT-15 = assay: Cytotoxicity against human HCT15 cells assessed as growth inhibition at 10 uM after 48 hrs by SRB assay; details: HCT-15, 48 h, read-out: GI; procedure, shortened: as §2
HCT-116 = assay: Cytotoxicity against human HCT116 cells assessed as growth inhibition at 10 uM after 48 hrs by SRB assay; details: HCT-116, 48 h, read-out: GI; procedure, shortened: as §2
NCI-H522 = assay: Cytotoxicity against human NCI-H522 cells assessed as growth inhibition at 10 uM after 48 hrs by SRB assay; details: NCI-H522, 48 h, read-out: GI; procedure, shortened: as §2
NCI-H322M = assay: Cytotoxicity against human NCI-H322M cells assessed as growth inhibition at 10 uM after 48 hrs by SRB assay; details: read-out: GI; procedure, shortened: as §2
HOP-92 = assay: Cytotoxicity against human HOP92 cells assessed as growth inhibition at 10 uM after 48 hrs by SRB assay; details: HOP-92, 48 h, read-out: GI; procedure, shortened: as §2
Pseudomonas aeruginosa [6] = assay: Bactericidal activity against Pseudomonas aeruginosa ATCC 27853 after 18 hrs; details: ATCC 27853, 18 h
Procedure, shortened: (§3)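 Continuation of the broth-dilution MIC test. A loopful from each tube without visible growth spread on a quarter of a Mueller-Hinton agar plate and incubated 18 h. Lowest concentration giving no growth on subculture taken as the MBC.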

Pseudomonas aeruginosa [7] = assay: Antibacterial activity against Pseudomonas aeruginosa ATCC 27853 assessed as growth inhibition after 48 hrs by two-fold serial dilution assay; details: ATCC 27853, 48 h
Procedure, shortened: (§4)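 Twofold serial broth dilution run on compounds giving inhibition zones of 13 mm or more. Organisms pre-grown in suitable broth at 37 °C, 24 h for bacteria and 48 h for fungi. Dilution series 200, 100, 50, 25, 12.5, 6.25. Each 5 mL tube inoculated with 0.1 mL and incubated 37 °C for 48 h. Tubes scored for presence or absence of growth.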

Escherichia coli [8] = assay: Bactericidal activity against Escherichia coli ATCC 25922 after 18 hrs; details: ATCC 25922, 18 h; procedure, shortened: as §3
Escherichia coli [9] = assay: Antibacterial activity against Escherichia coli ATCC 25922 assessed as growth inhibition after 48 hrs by two-fold serial dilution assay; details: ATCC 25922, 48 h; procedure, shortened: as §4
Bacillus spizizenii [10] = assay: Bactericidal activity against Bacillus subtilis ATCC 6633 after 18 hrs; details: ATCC 6633, 18 h; procedure, shortened: as §3
Bacillus spizizenii [11] = assay: Antibacterial activity against Bacillus subtilis ATCC 6633 assessed as growth inhibition after 48 hrs by two-fold serial dilution assay; details: ATCC 6633, 48 h; procedure, shortened: as §4
Staphylococcus aureus [12] = assay: Bactericidal activity against Staphylococcus aureus ATCC 6538 after 18 hrs; details: ATCC 6538, 18 h; procedure, shortened: as §3
Staphylococcus aureus [13] = assay: Antibacterial activity against Staphylococcus aureus ATCC 6538 assessed as growth inhibition after 48 hrs by two-fold serial dilution assay; details: ATCC 6538, 48 h; procedure, shortened: as §4

Structure (SMILES)	zone of inhibition at 1000 µg/mL (Escherichia coli [1]) [mm]	zone of inhibition at 1000 µg/mL (Bacillus spizizenii [2]) [mm]	inhibition of growth at 10 µM (U-251) [%]	inhibition of growth at 10 µM (SNB-75) [%]	inhibition of growth at 10 µM (SF-268) [%]	inhibition of growth at 10 µM (PC-3) [%]	inhibition of growth at 10 µM (UACC-62) [%]	inhibition of growth at 10 µM (SK-MEL-5) [%]	inhibition of growth at 10 µM (SK-MEL-2) [%]	inhibition of growth at 10 µM [3] [%]	inhibition of growth at 10 µM (A498) [%]	inhibition of growth at 10 µM (RPMI-8226) [%]	inhibition of growth at 10 µM (CCRF-CEM) [%]	inhibition of growth at 10 µM (T47D) [%]	inhibition of growth at 10 µM (MDA-MB-468) [%]	inhibition of growth at 10 µM [4] [%]	inhibition of growth at 10 µM (MCF7) [%]	inhibition of growth at 10 µM [5] [%]	inhibition of growth at 10 µM (SW-620) [%]	inhibition of growth at 10 µM (HT-29) [%]	other results
Cc1nc(NC(=O)NC2CCCCC2)sc1C(=O)NN	> 13	> 13	2.59	< 10	< 10	< 10	10.2	< 10	29.3	16	< 10	< 10	< 10	< 10	3.73	3.01	< 10	< 10	< 10	5.51	inhibition of growth at 10 µM (HCT-15): 9.55%; inhibition of growth at 10 µM (HCT-116): 16.3%; inhibition of growth at 10 µM (NCI-H522): 99.5%; inhibition of growth at 10 µM (NCI-H322M): < 10%; inhibition of growth at 10 µM (HOP-92): 82.8%; MBC (Pseudomonas aeruginosa [6]): 200 mg/L (≈ 673 µM); MIC (Pseudomonas aeruginosa [7]): 100 mg/L (≈ 336 µM); MBC (Escherichia coli [8]): 100 mg/L (≈ 336 µM); MIC (Escherichia coli [9]): 50 mg/L (≈ 168 µM); MBC (Bacillus spizizenii [10]): 100 mg/L (≈ 336 µM); MIC (Bacillus spizizenii [11]): 100 mg/L (≈ 336 µM); MBC (Staphylococcus aureus [12]): 50 mg/L (≈ 168 µM); MIC (Staphylococcus aureus [13]): 25 mg/L (≈ 84.1 µM)
CCOC(=O)c1sc(NC(=O)c2cc(OC)c(OC)c(OC)c2)nc1C	> 13	> 13	< 10	2.51	3.75	35	11.5	5.59	69.1	24.3	11.4	17	11.7	< 10	8.82	4.66	12.5	11.2	< 10	< 10	inhibition of growth at 10 µM (HCT-15): 5.3%; inhibition of growth at 10 µM (HCT-116): 4.01%; inhibition of growth at 10 µM (NCI-H522): 32.6%; inhibition of growth at 10 µM (NCI-H322M): < 10%; inhibition of growth at 10 µM (HOP-92): 53.1%; MBC (Pseudomonas aeruginosa [6]): 100 mg/L (≈ 263 µM); MIC (Pseudomonas aeruginosa [7]): 50 mg/L (≈ 131 µM); MBC (Escherichia coli [8]): 12.5 mg/L (≈ 32.9 µM); MIC (Escherichia coli [9]): 12.5 mg/L (≈ 32.9 µM); MBC (Bacillus spizizenii [10]): 50 mg/L (≈ 131 µM); MIC (Bacillus spizizenii [11]): 25 mg/L (≈ 65.7 µM); MBC (Staphylococcus aureus [12]): 6.25 mg/L (≈ 16.4 µM); MIC (Staphylococcus aureus [13]): 6.25 mg/L (≈ 16.4 µM)
